Experimental data from ChEMBL document CHEMBL2040727, “Substituted thiazoles VI. Synthesis and antitumor activity of new 2-acetamido- and 2 or 3-propanamido-thiazole analogs” (2012).

Tested on: MDA-MB-468
Experiment: Growth inhibition of human MDA-MB-468 cells at 10 uM after 48 hrs by coulter counter analysis
Format: functional
Conditions: MDA-MB-468, 48 h, read-out: GI
Method in brief: (§1)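 Single-dose NCI 60-line panel screen of test compounds. Cells grown in RPMI 1640 with 10% FBS. Compounds dissolved in DMSO, then diluted in phosphate buffer saline (final DMSO below 1%). Wells run in duplicate at 6 × 10⁴ cells/ml. Controls held PBS and DMSO at matching dilutions. Incubation 48 h at 37 °C under humidified 5% CO2. Cells diluted tenfold in saline and counted by Coulter counter. Percent growth inhibition taken from mean-graph of treated-cell growth.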

Compound | inhibition of growth at 10 µM [%]
CCOC(=O)c1sc(NC(=O)C(C)N2CCN(C)CC2)nc1C (stereo not drawn) | < 10

Tested on: not listed separately
Experiment: Growth inhibition of human NCI-ADR-RES cells at 10 uM after 48 hrs by coulter counter analysis
Format: functional
Conditions: read-out: GI
Method in brief: as §1

Compound | inhibition of growth at 10 µM [%]
CCOC(=O)c1sc(NC(=O)C(C)N2CCN(C)CC2)nc1C (stereo not drawn) | < 10

Tested on: SW-620
Experiment: Growth inhibition of human SW620 cells at 10 uM after 48 hrs by coulter counter analysis
Format: functional
Conditions: SW-620, 48 h, read-out: GI
Method in brief: (§2)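 Single-dose screen in the NCI 60 cell line panel. Cells grown in RPMI 1640 with 10% FBS. Compounds dissolved in DMSO and diluted in phosphate buffered saline, final DMSO under 1%. Duplicate wells seeded from culture at 6 × 10⁴ cells/ml. Incubated 48 h at 37 °C, humidified, 5% CO2. Cells diluted tenfold in saline and Coulter-counted. Percent growth inhibition computed against PBS/DMSO controls.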

Compound | inhibition of growth at 10 µM [%]
CCOC(=O)c1sc(NC(=O)C(C)N2CCN(C)CC2)nc1C (stereo not drawn) | < 10

Tested on: M14
Experiment: Growth inhibition of human M14 cells at 10 uM after 48 hrs by coulter counter analysis
Format: functional
Conditions: M14, 48 h, read-out: GI
Method in brief: as §1

Compound | inhibition of growth at 10 µM [%]
CCOC(=O)c1sc(NC(=O)C(C)N2CCN(C)CC2)nc1C (stereo not drawn) | < 10

Tested on: IGROV-1
Experiment: Growth inhibition of human IGROV1 cells at 10 uM after 48 hrs by coulter counter analysis
Format: functional
Conditions: IGROV-1, 48 h, read-out: GI
Method in brief: as §1

Compound | inhibition of growth at 10 µM [%]
CCOC(=O)c1sc(NC(=O)C(C)N2CCN(C)CC2)nc1C (stereo not drawn) | < 10

Tested on: SF-295
Experiment: Growth inhibition of human SF295 cells at 10 uM after 48 hrs by coulter counter analysis
Format: functional
Conditions: SF-295, 48 h, read-out: GI
Method in brief: as §1

Compound | inhibition of growth at 10 µM [%]
CCOC(=O)c1sc(NC(=O)C(C)N2CCN(C)CC2)nc1C (stereo not drawn) | < 10

Tested on: RPMI-8226
Experiment: Growth inhibition of human RPMI8226 cells at 10 uM after 48 hrs by coulter counter analysis
Format: functional
Conditions: RPMI-8226, 48 h, read-out: GI
Method in brief: as §1

Compound | inhibition of growth at 10 µM [%]
CCOC(=O)c1sc(NC(=O)C(C)N2CCN(C)CC2)nc1C (stereo not drawn) | < 10

Tested on: T47D
Experiment: Growth inhibition of human T47D cells at 10 uM after 48 hrs by coulter counter analysis
Format: functional
Conditions: read-out: GI
Method in brief: as §2

Compound | inhibition of growth at 10 µM [%]
CCOC(=O)c1sc(NC(=O)C(C)N2CCN(C)CC2)nc1C (stereo not drawn) | < 10

Tested on: LOX IMVI
Experiment: Growth inhibition of human LOXIMVI cells at 10 uM after 48 hrs by coulter counter analysis
Format: functional
Conditions: read-out: GI
Method in brief: as §1

Compound | inhibition of growth at 10 µM [%]
CCOC(=O)c1sc(NC(=O)C(C)N2CCN(C)CC2)nc1C (stereo not drawn) | < 10

Tested on: MDA-MB-435
Experiment: Growth inhibition of human MDA-MB-435 cells at 10 uM after 48 hrs by coulter counter analysis
Format: functional
Conditions: MDA-MB-435, 48 h, read-out: GI
Method in brief: as §1

Compound | inhibition of growth at 10 µM [%]
CCOC(=O)c1sc(NC(=O)C(C)N2CCN(C)CC2)nc1C (stereo not drawn) | < 10

Tested on: OVCAR-4
Experiment: Growth inhibition of human OVCAR4 cells at 10 uM after 48 hrs by coulter counter analysis
Format: functional
Conditions: OVCAR-4, 48 h, read-out: GI
Method in brief: as §1

Compound | inhibition of growth at 10 µM [%]
CCOC(=O)c1sc(NC(=O)C(C)N2CCN(C)CC2)nc1C (stereo not drawn) | < 10

Tested on: NCI-H322M
Experiment: Growth inhibition of human NCI-H322M cells at 10 uM after 48 hrs by coulter counter analysis
Format: functional
Conditions: read-out: GI
Method in brief: as §1

Compound | inhibition of growth at 10 µM [%]
CCOC(=O)c1sc(NC(=O)C(C)N2CCN(C)CC2)nc1C (stereo not drawn) | < 10

Tested on: SN12C
Experiment: Growth inhibition of human SN12C cells at 10 uM after 48 hrs by coulter counter analysis
Format: functional
Conditions: read-out: GI
Method in brief: as §1

Compound | inhibition of growth at 10 µM [%]
CCOC(=O)c1sc(NC(=O)C(C)N2CCN(C)CC2)nc1C (stereo not drawn) | < 10

Tested on: HOP-92
Experiment: Growth inhibition of human HOP92 cells at 10 uM after 48 hrs by coulter counter analysis
Format: functional
Conditions: HOP-92, 48 h, read-out: GI
Method in brief: as §1

Compound | inhibition of growth at 10 µM [%]
CCOC(=O)c1sc(NC(=O)C(C)N2CCN(C)CC2)nc1C (stereo not drawn) | < 10

Tested on: not listed separately
Experiment: Growth inhibition of human Hs 578T cells at 10 uM after 48 hrs by coulter counter analysis
Format: functional
Conditions: read-out: GI
Method in brief: as §1

Compound | inhibition of growth at 10 µM [%]
CCOC(=O)c1sc(NC(=O)C(C)N2CCN(C)CC2)nc1C (stereo not drawn) | < 10

Tested on: NCI-H226
Experiment: Growth inhibition of human NCI-H226 cells at 10 uM after 48 hrs by coulter counter analysis
Format: functional
Conditions: NCI-H226, 48 h, read-out: GI
Method in brief: as §1

Compound | inhibition of growth at 10 µM [%]
CCOC(=O)c1sc(NC(=O)C(C)N2CCN(C)CC2)nc1C (stereo not drawn) | < 10

Tested on: BT-549
Experiment: Growth inhibition of human BT549 cells at 10 uM after 48 hrs by coulter counter analysis
Format: functional
Conditions: BT-549, 48 h, read-out: GI
Method in brief: as §1

Compound | inhibition of growth at 10 µM [%]
CCOC(=O)c1sc(NC(=O)C(C)N2CCN(C)CC2)nc1C (stereo not drawn) | < 10

Tested on: MDA-MB-231
Experiment: Growth inhibition of human MDA-MB-231 cells at 10 uM after 48 hrs by coulter counter analysis
Format: functional
Conditions: MDA-MB-231, 48 h, read-out: GI
Method in brief: as §1

Compound | inhibition of growth at 10 µM [%]
CCOC(=O)c1sc(NC(=O)C(C)N2CCN(C)CC2)nc1C (stereo not drawn) | < 10
